Source: ChEMBL document CHEMBL4130369, “Structure-activity relations of rosmarinic acid derivatives for the amyloid β aggregation inhibition and antioxidant properties” (Eur J Med Chem, 2017)

Assays:
[1] = Inhibition of butter milk XOD (unknown origin) at 100 uM using xanthine as substrate after 8 mins relative to control
In short: (§1)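 Butter-milk xanthine oxidase in 100 mM phosphate buffer, pH 7.6, with compound added in DMSO. Reaction started with 500 μM xanthine (solution concentration) at rt and stopped after 8 min with 1N HCl. Absorbance at 290 nm was compared with enzyme-activity and blank wells to calculate % inhibition.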

[2] = Inhibition of butter milk XOD (unknown origin) at 10 uM using xanthine as substrate after 8 mins relative to control; in short: as §1
[3] = Antioxidant activity assessed as inhibition of DPPH radical at 100 uM incubated for 20 mins measured for 60 mins relative to control; assay type: functional
In short: (§2)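 DPPH (40 μL of 1 mM stock) in EtOH; test compound added from 2 mM or 10 mM DMSO stocks at rt. Absorbance at 517 nm read continuously for 60 min. Radical trapping capacity was calculated from the 20 min reading.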

[4] = Antioxidant activity assessed as inhibition of DPPH radical at 500 uM incubated for 20 mins measured for 60 mins relative to control; assay type: functional; in short: as §2
[5] = biological target: T1, Amyloid-beta precursor protein (Homo sapiens, UniProt P05067); experiment: Inhibition of QD-labeled amyloid beta (1 to 42) (unknown origin) aggregation after 24 hrs by inverted fluorescence microscopic method
In short: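 Modified MSHTS: 30 μM Aβ(1-42) plus 30 nM QD-labeled Aβ(1-42) with serial compound concentrations in PBS containing 5% EtOH and 3% DMSO, 37°C, 24 h. Coaggregates were imaged by inverted fluorescence microscopy with a color CCD. SD of pixel fluorescence in the well centre (100×100 pixels) was plotted against concentration, and EC50 was fitted by global EC50-shift fitting.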

[6] = biological target: T1, Amyloid-beta precursor protein; experiment: Inhibition of QD-labeled amyloid beta (1 to 42) (unknown origin) aggregation assessed as change in fluorescence at 5.13 uM after 24 hrs by inverted fluorescence microscopic method (reference value: 6.77)
In short: (§3)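 Aβ(1-42) (30 μM) was co-incubated with 30 nM QD-labeled Aβ(1-42) and compound in PBS containing 5% EtOH and 3% DMSO at 37°C for 24 h. Coaggregates were imaged by inverted fluorescence microscope with a colour CCD camera. The read-out was the SD of fluorescence intensity over the central 100 × 100 pixels. Aggregation parameters came from Boltzmann fitting of SD versus time, compared with the no-inhibitor control.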

[7] = biological target: T1, Amyloid-beta precursor protein; experiment: Inhibition of QD-labeled amyloid beta (1 to 42) (unknown origin) aggregation assessed as aggregation growth rate at 5.13 uM after 24 hrs by inverted fluorescence microscopic method (reference value: 0.533 /min)
[8] = biological target: T1, Amyloid-beta precursor protein; experiment: Inhibition of QD-labeled amyloid beta (1 to 42) (unknown origin) aggregation assessed as lag time of aggregation at 5.13 uM after 24 hrs by inverted fluorescence microscopic method (reference value: 4.44 mins)
[9] = Inhibition of butter milk XOD (unknown origin) at 1 uM using xanthine as substrate after 8 mins relative to control
In short: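 Buttermilk xanthine oxidase in 100 mM phosphate buffer pH 7.6 was mixed with compound in DMSO. The reaction was started with xanthine solution (500 μM as added) and run at rt for 8 min, then stopped with 1N HCl. Absorbance was read at 290 nm, and % inhibition was calculated against enzyme-activity and blank wells.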

[10] = biological target: T1, Amyloid-beta precursor protein; experiment: Inhibition of QD-labeled amyloid beta (1 to 42) (unknown origin) aggregation assessed as aggregation growth rate at 20.3 uM after 24 hrs by inverted fluorescence microscopic method (reference value: 0.533 /min)
[11] = biological target: T1, Amyloid-beta precursor protein; experiment: Inhibition of QD-labeled amyloid beta (1 to 42) (unknown origin) aggregation assessed as lag time of aggregation at 20.3 uM after 24 hrs by inverted fluorescence microscopic method (reference value: 4.44 mins)
[12] = biological target: T1, Amyloid-beta precursor protein; experiment: Inhibition of QD-labeled amyloid beta (1 to 42) (unknown origin) aggregation assessed as change in fluorescence at 20.3 uM after 24 hrs by inverted fluorescence microscopic method (reference value: 6.77); in short: as §3

T1 sequence (P05067 whole entry): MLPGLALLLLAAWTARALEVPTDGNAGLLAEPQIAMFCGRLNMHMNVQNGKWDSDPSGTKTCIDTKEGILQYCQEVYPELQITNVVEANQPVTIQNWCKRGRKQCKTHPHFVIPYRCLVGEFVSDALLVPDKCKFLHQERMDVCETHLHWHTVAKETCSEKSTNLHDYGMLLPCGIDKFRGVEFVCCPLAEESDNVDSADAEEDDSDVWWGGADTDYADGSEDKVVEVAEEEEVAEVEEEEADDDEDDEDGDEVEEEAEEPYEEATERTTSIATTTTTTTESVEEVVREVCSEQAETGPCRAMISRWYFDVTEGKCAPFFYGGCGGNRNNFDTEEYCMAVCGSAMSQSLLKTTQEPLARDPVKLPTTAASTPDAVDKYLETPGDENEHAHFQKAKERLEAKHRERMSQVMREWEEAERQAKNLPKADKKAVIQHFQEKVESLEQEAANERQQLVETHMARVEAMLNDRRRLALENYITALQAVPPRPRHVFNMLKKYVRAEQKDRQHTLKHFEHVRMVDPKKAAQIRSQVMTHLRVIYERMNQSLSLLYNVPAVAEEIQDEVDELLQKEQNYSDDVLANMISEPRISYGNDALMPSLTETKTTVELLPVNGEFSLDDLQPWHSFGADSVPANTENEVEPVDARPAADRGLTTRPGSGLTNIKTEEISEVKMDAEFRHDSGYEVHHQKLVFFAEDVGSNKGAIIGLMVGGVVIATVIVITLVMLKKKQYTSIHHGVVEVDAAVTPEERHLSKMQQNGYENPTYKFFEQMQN

## O=C(/C=C/c1ccc(O)c(O)c1)NCCc1ccc(O)c(O)c1
[1]
  inhibition: 30%
[2]
  inhibition: < 10%
[3]
  inhibition: 47%
[4]
  inhibition: 64%
[5]
  EC50: 69 µM

## O=C(/C=C/c1ccc(O)c(O)c1)OCCCCCO
[1]
  inhibition: 84%
[2]
  inhibition: < 10%
[3]
  inhibition: 41%
[4]
  inhibition: 54%
[5]
  EC50: 80.1 µM

## NC(=O)C(Cc1ccc(O)c(O)c1)OC(=O)/C=C/c1ccc(O)c(O)c1 (stereo not given)
[1]
  inhibition: 82%
[2]
  inhibition: 38%
[3]
  inhibition: 39%
[4]
  inhibition: 48%
[5]
  EC50: 21.9 µM

## CCCCCCOC(=O)/C=C/c1ccc(O)c(O)c1 [HEXYLCAFFEATE]
[1]
  inhibition: < 10%
[2]
  inhibition: 10%
[6]
  Flu intensity: 3.68
[7]
  K: 0.19 min⁻¹
[3]
  inhibition: 45%
[8]
  TIME: 0.0183 h
[4]
  inhibition: 61%
[5]
  EC50: 5.13 µM

## CCCCCCC(=O)/C=C/c1ccc(O)c(O)c1
[1]
  inhibition: 76%
[2]
  inhibition: 12%
[3]
  inhibition: 48%
[4]
  inhibition: 62%
[5]
  EC50: 2.82 µM

## CCCCCNC(=O)/C=C/c1ccc(O)c(O)c1
[1]
  inhibition: 33%
[2]
  inhibition: < 10%
[3]
  inhibition: 40%
[4]
  inhibition: 53%
[5]
  EC50: 11.4 µM

## CCCCCOC(=O)/C=C/c1ccc(O)c(O)c1
[1]
  inhibition: > 90%
[2]
  inhibition: 11%
[3]
  inhibition: 46%
[4]
  inhibition: 62%
[5]
  EC50: 2.58 µM

## O=C(CCc1ccccc1)OCCc1ccc(O)c(O)c1
[1]
  inhibition: < 10%
[2]
  inhibition: < 10%
[3]
  inhibition: 38%
[4]
  inhibition: 54%
[5]
  EC50: 5.93 µM

## CCCCCCCOC(=O)/C=C/c1ccc(O)c(O)c1
[1]
  inhibition: 25%
[2]
  inhibition: 11%
[3]
  inhibition: 46%
[4]
  inhibition: 63%
[5]
  EC50: 10.4 µM

## CCCOC(=O)/C=C/c1ccc(O)c(O)c1
[1]
  inhibition: 61%
[2]
  inhibition: < 10%
[3]
  inhibition: 46%
[4]
  inhibition: 63%
[5]
  EC50: 24.7 µM

## O=C(O)/C=C/c1ccc(O)c(O)c1 [CAFFEIC ACID]
[1]
  inhibition: < 10%
[2]
  inhibition: < 10%
[3]
  inhibition: 49%
[4]
  inhibition: 63%
[5]
  EC50: 216 µM

## CCCCOC(=O)/C=C/c1ccc(O)c(O)c1 [BUTYL CAFFEATE]
[1]
  inhibition: > 90%
[2]
  inhibition: < 10%
[3]
  inhibition: 46%
[4]
  inhibition: 62%
[5]
  EC50: 12 µM

## COc1ccc(CCOC(=O)CCc2ccccc2)cc1OC
[1]
  inhibition: < 10%
[2]
  inhibition: < 10%
[3]
  inhibition: < 10%
[4]
  inhibition: < 10%
[5]
  EC50: 274 µM

## O=C(/C=C/c1ccccc1)OCCc1ccc(O)c(O)c1
[1]
  inhibition: 22%
[2]
  inhibition: < 10%
[3]
  inhibition: 40%
[4]
  inhibition: 56%
[5]
  EC50: 7.95 µM

## O=C(/C=C/c1ccc(O)c(O)c1)OCCCCCCO
[1]
  inhibition: 51%
[2]
  inhibition: < 10%
[3]
  inhibition: 42%
[4]
  inhibition: 55%
[5]
  EC50: 54.8 µM

## O=C(/C=C/c1ccccc1)OCCc1ccccc1 [PHENETHYL CINNAMATE]
[1]
  inhibition: < 10%
[2]
  inhibition: < 10%
[3]
  inhibition: < 10%
[4]
  inhibition: < 10%
[5]
  EC50: 1040 µM

## C=CCOC(=O)/C=C/c1ccc(O)c(O)c1
[1]
  inhibition: 22%
[2]
  inhibition: < 10%
[3]
  inhibition: 46%
[4]
  inhibition: 62%
[5]
  EC50: 23.2 µM

## O=C(/C=C/c1ccc(O)c(O)c1)OCCc1ccc(O)c(O)c1
[1]
  inhibition: 80%
[2]
  inhibition: 26%
[3]
  inhibition: 37%
[4]
  inhibition: 46%
[5]
  EC50: 20.6 µM

## O=C(/C=C/c1ccc(O)c(O)c1)OCCc1ccccc1 [CAFFEIC ACID PHENETHYL ESTER]
[1]
  inhibition: 62%
[2]
  inhibition: < 10%
[3]
  inhibition: 35%
[4]
  inhibition: 51%
[5]
  EC50: 8.41 µM

## CCCCCCCCCOC(=O)/C=C/c1ccc(O)c(O)c1
[1]
  inhibition: 40%
[2]
  inhibition: < 10%
[3]
  inhibition: 45%
[4]
  inhibition: 61%
[5]
  EC50: 9.52 µM

## Oc1ncnc2[nH]ncc12
[2]
  inhibition: > 90%
[9]
  inhibition: < 10%

## COC(=O)/C=C/c1ccc(O)c(O)c1 [METHYLCAFFEATE]
[1]
  inhibition: 65%
[2]
  inhibition: < 10%
[3]
  inhibition: 48%
[4]
  inhibition: 64%
[5]
  EC50: 67.7 µM

## O=C(CCc1ccc(O)c(O)c1)OCCc1ccc(O)c(O)c1
[1]
  inhibition: 21%
[2]
  inhibition: < 10%
[3]
  inhibition: 37%
[4]
  inhibition: 49%
[5]
  EC50: 14.9 µM

## O=C(CCc1ccccc1)OCCc1ccccc1
[1]
  inhibition: < 10%
[2]
  inhibition: < 10%
[3]
  inhibition: < 10%
[4]
  inhibition: < 10%
[5]
  EC50: 4540 µM

## CC1=NN(c2ccccc2)C(=O)C1
[3]
  inhibition: 50 to 53%
[4]
  inhibition: 71 to 75%

## O=C(/C=C/c1ccc(O)c(O)c1)O[C@H](Cc1ccc(O)c(O)c1)C(=O)O [ROSMARINIC ACID]
[10]
  K: 0.508 min⁻¹
[1]
  inhibition: 27%
[11]
  TIME: 0.093 h
[12]
  Flu intensity: 3.4
[2]
  inhibition: < 10%
[3]
  inhibition: 47%
[4]
  inhibition: 66%
[5]
  EC50: 20.3 µM

## COc1ccc(CCOC(=O)/C=C/c2ccc(O)c(O)c2)cc1OC
[1]
  inhibition: 43%
[2]
  inhibition: 50%
[3]
  inhibition: 43%
[4]
  inhibition: 59%
[5]
  EC50: 39.5 µM
